Reference: the M2OR odorant receptor database
Numbering of substitutions follows the chain as printed.

Legend:
Conditions in all cases: stereoisomer not certain
O52E8 = system: O52E8
How it was run: (§1)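 Assay methods differ from source to source, frequently being transient luciferase assays in mammalian cell lines. For each receptor–molecule pair, the label responsive (active) applies when the original authors judged the measured signal statistically different from baseline, and non-responsive (inactive) applies otherwise.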

O52H1 = system: T1, O52H1
T1 sequence (whole entry): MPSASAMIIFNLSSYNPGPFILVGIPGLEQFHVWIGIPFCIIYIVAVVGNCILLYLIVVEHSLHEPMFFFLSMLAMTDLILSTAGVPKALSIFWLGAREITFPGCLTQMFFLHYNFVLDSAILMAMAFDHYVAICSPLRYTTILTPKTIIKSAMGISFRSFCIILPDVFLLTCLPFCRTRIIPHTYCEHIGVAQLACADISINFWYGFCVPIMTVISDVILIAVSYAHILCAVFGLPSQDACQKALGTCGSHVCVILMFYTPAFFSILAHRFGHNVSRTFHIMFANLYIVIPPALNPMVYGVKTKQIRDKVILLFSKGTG
How it was run: as §1

O51F1 [1] = system: T2, O51F1
T2 sequence (whole entry): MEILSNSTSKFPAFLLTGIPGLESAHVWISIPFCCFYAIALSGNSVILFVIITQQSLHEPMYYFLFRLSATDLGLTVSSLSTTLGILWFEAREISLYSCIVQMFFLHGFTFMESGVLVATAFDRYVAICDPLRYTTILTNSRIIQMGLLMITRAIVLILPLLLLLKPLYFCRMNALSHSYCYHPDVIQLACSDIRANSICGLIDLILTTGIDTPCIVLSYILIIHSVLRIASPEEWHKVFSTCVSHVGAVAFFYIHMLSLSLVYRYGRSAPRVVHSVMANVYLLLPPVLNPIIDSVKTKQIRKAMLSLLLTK
How it was run: as §1

O51F1 [2] = system: T3, O51F1; remark: listed apart in the source
T3 sequence (whole entry): T2 sequence (whole entry) with A13T
How it was run: as §1

O51F2 Y341S = system: T4, O51F2 Y341S
T4 sequence (whole entry): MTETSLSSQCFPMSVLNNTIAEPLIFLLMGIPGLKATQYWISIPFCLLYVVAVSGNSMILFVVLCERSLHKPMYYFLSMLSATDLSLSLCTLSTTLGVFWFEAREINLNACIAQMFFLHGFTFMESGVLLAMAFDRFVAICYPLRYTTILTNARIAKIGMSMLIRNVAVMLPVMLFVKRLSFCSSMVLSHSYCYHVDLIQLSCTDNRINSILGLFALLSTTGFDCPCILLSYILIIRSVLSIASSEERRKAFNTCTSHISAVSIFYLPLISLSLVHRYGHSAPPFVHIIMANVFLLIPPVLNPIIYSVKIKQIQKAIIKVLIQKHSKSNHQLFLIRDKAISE
How it was run: as §1

O51G1 = system: T5, O51G1
T5 sequence (whole entry): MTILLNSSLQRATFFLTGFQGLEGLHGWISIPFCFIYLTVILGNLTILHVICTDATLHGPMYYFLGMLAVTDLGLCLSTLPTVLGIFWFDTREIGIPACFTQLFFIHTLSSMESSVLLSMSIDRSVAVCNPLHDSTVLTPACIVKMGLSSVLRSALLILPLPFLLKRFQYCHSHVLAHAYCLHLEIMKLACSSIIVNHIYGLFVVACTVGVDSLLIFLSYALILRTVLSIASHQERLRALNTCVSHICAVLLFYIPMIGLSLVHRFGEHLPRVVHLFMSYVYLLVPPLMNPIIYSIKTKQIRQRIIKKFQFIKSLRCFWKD
How it was run: as §1

O51I1 V164L = system: T6, O51I1 V164L
T6 sequence (whole entry): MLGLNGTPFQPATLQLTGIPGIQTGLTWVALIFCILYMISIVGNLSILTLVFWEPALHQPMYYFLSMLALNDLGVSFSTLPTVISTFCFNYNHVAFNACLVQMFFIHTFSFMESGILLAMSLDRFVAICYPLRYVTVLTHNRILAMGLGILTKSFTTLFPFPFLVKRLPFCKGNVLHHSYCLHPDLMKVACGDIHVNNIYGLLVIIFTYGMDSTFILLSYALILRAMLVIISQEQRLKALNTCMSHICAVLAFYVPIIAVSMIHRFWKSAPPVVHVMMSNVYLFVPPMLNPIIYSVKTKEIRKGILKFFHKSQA
How it was run: as §1

O51J1 R75H I202V = system: T7, O51J1 R75H I202V
T7 sequence (whole entry): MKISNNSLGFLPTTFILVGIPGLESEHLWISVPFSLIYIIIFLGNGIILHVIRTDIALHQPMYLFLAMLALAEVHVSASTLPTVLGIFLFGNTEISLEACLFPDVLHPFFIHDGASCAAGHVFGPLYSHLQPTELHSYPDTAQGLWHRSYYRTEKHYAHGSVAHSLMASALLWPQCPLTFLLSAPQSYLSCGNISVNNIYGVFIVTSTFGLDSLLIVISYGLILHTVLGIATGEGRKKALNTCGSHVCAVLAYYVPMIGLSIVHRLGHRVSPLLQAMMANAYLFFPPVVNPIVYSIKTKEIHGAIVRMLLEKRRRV
How it was run: as §1

O51L1 = system: T8, O51L1
T8 sequence (whole entry): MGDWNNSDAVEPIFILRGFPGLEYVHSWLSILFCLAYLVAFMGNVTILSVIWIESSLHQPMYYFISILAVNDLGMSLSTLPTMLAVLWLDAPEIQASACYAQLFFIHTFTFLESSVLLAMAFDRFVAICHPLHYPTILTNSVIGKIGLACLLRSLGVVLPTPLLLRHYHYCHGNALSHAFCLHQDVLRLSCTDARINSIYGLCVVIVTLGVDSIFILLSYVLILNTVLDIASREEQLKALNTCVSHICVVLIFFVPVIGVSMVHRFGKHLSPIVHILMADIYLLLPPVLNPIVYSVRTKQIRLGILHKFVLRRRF
How it was run: as §1

O51T1 = system: T9, O51T1
T9 sequence (whole entry): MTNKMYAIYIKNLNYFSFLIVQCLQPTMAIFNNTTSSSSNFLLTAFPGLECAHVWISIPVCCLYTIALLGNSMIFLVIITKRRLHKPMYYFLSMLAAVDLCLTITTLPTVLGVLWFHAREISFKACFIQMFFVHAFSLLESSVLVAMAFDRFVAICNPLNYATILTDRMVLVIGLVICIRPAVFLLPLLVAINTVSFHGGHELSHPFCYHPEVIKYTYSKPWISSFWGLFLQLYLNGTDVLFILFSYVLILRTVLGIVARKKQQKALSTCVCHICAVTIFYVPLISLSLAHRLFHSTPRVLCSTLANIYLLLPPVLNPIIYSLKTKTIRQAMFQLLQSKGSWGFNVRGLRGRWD
How it was run: as §1

O51V1 L36F N51T G96W = system: T10, O51V1 L36F N51T G96W
T10 sequence (whole entry): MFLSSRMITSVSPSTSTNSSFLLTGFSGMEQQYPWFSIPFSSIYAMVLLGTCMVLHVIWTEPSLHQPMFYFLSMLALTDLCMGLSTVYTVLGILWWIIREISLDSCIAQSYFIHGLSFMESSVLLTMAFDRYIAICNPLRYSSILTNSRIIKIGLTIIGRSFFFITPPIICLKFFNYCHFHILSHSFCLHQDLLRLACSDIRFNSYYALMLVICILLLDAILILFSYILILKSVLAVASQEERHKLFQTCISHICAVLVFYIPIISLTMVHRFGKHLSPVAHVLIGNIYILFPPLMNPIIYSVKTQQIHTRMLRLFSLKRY
How it was run: as §1

O52A1 = system: T11, O52A1
T11 sequence (whole entry): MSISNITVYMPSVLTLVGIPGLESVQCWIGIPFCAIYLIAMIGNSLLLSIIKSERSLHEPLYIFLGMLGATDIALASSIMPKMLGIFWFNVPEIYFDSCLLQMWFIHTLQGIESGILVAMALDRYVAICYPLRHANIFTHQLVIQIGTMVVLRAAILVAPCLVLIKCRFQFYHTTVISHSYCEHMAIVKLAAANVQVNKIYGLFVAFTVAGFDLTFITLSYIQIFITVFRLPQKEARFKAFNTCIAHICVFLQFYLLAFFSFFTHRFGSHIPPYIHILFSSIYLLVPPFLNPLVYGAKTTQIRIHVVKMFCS
How it was run: as §1

O52B6 V288I = system: T12, O52B6 V288I
T12 sequence (whole entry): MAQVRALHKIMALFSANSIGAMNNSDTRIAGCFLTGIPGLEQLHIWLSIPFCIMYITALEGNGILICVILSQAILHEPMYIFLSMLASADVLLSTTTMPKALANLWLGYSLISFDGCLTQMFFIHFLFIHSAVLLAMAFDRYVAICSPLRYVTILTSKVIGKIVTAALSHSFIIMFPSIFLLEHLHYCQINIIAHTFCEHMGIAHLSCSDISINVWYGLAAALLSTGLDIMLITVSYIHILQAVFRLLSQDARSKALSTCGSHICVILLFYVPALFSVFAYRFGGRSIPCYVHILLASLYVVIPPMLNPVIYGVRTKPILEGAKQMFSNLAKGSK
How it was run: as §1

O52E2 R264C = system: O52E2 R264C
Chain of O52E2 R264C (as listed by the source, stated change not applied): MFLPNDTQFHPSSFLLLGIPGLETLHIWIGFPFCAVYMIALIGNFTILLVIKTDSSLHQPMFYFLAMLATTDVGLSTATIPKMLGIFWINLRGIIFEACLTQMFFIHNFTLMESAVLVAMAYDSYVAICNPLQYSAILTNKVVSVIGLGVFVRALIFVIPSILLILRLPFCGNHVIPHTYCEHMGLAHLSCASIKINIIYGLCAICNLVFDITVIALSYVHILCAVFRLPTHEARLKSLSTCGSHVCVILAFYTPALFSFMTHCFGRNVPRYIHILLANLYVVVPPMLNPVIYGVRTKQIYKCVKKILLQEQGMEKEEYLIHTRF
How it was run: as §1

O52E4 = system: O52E4
Chain of O52E4 (as listed by the source): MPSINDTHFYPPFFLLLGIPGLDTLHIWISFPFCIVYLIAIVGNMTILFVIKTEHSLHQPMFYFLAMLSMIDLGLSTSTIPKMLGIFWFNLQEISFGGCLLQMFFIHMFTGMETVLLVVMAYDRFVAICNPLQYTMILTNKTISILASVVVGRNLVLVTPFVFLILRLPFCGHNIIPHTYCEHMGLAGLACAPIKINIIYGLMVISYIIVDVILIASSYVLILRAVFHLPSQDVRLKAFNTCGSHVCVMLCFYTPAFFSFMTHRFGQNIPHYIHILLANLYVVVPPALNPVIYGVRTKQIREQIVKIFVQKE
How it was run: as §1

O52E5 = system: O52E5
Chain of O52E5 (as listed by the source): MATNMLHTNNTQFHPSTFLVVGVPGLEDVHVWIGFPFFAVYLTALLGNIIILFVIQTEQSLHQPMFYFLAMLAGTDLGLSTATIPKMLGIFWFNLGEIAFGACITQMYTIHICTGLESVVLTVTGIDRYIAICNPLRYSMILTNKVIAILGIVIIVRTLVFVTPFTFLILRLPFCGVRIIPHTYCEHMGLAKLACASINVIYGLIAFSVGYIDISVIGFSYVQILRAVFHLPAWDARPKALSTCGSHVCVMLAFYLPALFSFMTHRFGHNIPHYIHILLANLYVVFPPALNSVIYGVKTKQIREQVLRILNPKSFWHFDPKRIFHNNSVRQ
How it was run: as §1

O52H1 A89T H130R C242R = system: T13, O52H1 A89T H130R C242R
T13 sequence (whole entry): T1 sequence (whole entry) with A89T, H130R, C242R
How it was run: as §1

O52H1 H130R C242R = system: T14, O52H1 H130R C242R
T14 sequence (whole entry): T1 sequence (whole entry) with H130R, C242R
How it was run: as §1

O52I2 I74L = system: T15, O52I2 I74L
T15 sequence (whole entry): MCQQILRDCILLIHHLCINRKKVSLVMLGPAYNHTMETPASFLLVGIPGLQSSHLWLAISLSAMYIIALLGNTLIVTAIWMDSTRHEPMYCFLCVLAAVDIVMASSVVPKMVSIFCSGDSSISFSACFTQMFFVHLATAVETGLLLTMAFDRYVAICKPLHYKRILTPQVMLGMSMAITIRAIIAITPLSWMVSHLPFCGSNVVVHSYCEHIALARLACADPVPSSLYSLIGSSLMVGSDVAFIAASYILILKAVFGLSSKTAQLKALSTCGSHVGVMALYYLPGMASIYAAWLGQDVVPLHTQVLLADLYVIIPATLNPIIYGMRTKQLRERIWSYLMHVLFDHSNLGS
How it was run: as §1

O51J1 = system: O51J1
Chain of O51J1 (as listed by the source): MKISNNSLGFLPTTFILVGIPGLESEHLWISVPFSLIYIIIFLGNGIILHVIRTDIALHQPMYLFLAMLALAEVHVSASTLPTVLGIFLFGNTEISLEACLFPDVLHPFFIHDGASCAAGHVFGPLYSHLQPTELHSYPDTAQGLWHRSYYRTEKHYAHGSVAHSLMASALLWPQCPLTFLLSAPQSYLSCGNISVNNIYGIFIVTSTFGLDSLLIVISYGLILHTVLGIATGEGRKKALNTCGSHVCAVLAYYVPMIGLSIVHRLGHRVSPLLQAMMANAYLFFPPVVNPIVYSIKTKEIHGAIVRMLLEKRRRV
How it was run: as §1

Measured: odorant receptor agonist call

Chain of O52E8 (as listed by the source): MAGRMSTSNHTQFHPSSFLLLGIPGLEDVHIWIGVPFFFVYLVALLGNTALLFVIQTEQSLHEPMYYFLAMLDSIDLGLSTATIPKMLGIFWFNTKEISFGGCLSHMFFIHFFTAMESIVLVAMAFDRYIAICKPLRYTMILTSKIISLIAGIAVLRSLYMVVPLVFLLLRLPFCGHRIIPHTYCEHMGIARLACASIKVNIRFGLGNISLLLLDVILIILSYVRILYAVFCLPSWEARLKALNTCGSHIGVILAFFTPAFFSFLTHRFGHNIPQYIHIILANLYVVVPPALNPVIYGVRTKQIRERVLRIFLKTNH

CCCCC(S)C(C)CO (stereo not drawn)
inactive: O52E8 | O52H1

CCC(S)C(C)CO (stereo not drawn)
inactive: O52E8 | O52H1

CC1=NC(C)C(C)S1 (stereo not drawn)
not listed: O51J1
inactive: all other assays above

CCCC(S)CCOC(C)=O (stereo not drawn)
not listed: O51J1
inactive: all other assays above

CCCCCC(S)C(C)CO (stereo not drawn)
inactive: O52E8 | O52H1

CC1=C(O)C(=O)OC1C (stereo not drawn)
not listed: O51J1
inactive: all other assays above

CCCCCC(=O)C(C)C(C)=O (stereo not drawn)
inactive: O52E8 | O52H1

C=C(C)C1CCC(C)C(=O)C1 (stereo not drawn)
inactive: O51F1 [1] | O51F1 [2]

CC(=O)c1c(C)c([N+](=O)[O-])c(C(C)(C)C)c([N+](=O)[O-])c1C
inactive: O52E8 | O52H1

CCCC(C)=CC(=O)O
inactive: O51J1

Cc1cnc(C)c(C)n1
not listed: O51J1
inactive: all other assays above

CCCCCCC=CCCC=O
not listed: O51F1 [2] | O51T1 | O52E5 | O51J1
inactive: all other assays above

CC(CO)CS (stereo not drawn)
inactive: O52E8 | O52H1

CCC1OC(C)=C(O)C1=O (stereo not drawn)
not listed: O51J1
inactive: all other assays above

CC1CCCCCCCCCCCCC(=O)C1 (stereo not drawn)
inactive: O52E8 | O52H1

CCC1OC(=O)C(O)=C1C (stereo not drawn)
not listed: O51J1
inactive: all other assays above

CCCCCC1CCCC(=O)O1 (stereo not drawn)
inactive: O52E8 | O52H1

CC1=C(O)C(=O)C(C)O1 (stereo not drawn)
not listed: O51J1
inactive: all other assays above
